ChEMBL document CHEMBL4049434, “Radiolabeled Dibenzodiazepinone-Type Antagonists Give Evidence of Dualsteric Binding at the M2 Muscarinic Acetylcholine Receptor” (J Med Chem, 2017)
pKi: −log10 of the molar value. Calls of active or inactive are those of the source. No cut-off for these calls is given here.

Experiments:
[1] = target: T1, Muscarinic acetylcholine receptor M4 (Homo sapiens, UniProt P08173); test: Displacement of [3H]NMS from human muscarinic acetylcholine receptor M4 expressed in CHOK9 cells after 3 hrs by liquid scintillation counting assay; assay type: cell-based
T1 sequence (P08173 whole entry): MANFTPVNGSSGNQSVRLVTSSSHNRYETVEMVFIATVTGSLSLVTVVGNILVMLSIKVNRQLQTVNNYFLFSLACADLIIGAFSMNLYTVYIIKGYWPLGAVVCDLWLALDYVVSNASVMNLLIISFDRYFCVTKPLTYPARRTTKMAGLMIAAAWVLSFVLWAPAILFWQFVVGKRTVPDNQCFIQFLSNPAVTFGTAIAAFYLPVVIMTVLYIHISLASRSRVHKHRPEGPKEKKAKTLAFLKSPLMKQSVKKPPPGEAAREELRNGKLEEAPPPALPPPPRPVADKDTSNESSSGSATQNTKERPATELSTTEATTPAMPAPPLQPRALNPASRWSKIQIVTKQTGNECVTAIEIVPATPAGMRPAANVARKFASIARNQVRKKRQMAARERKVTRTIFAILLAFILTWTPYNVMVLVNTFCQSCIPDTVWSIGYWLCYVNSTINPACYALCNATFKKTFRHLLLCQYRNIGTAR

[2] = target: T2, Muscarinic acetylcholine receptor M2 (Homo sapiens, UniProt P08172); test: (§1) Displacement of [3H]NMS from human muscarinic acetylcholine receptor M2 expressed in CHOK9 cells after 3 hrs by liquid scintillation counting assay; assay type: cell-based; conditions: read-out: pKi (converted)
T2 sequence (P08172 whole entry): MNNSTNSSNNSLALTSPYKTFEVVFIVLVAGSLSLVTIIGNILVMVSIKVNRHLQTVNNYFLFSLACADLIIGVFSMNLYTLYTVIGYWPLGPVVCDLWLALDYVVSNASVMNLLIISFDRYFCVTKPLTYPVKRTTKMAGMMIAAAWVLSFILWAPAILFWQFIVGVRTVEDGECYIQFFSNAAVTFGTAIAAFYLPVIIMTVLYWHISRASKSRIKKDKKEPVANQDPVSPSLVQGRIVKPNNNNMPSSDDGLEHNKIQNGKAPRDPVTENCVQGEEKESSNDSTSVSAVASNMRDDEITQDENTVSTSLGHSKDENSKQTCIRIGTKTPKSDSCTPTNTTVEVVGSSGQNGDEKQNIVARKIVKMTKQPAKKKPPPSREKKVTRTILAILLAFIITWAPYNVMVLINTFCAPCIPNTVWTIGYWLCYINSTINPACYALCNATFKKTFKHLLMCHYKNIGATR

[3] = target: T3, Muscarinic acetylcholine receptor M2 (Homo sapiens) (UniProt P08172); test: Binding affinity to human muscarinic acetylcholine receptor M2 expressed in CHOK9 cell homogenate after 2 hrs by liquid scintillation counting assay; conditions: tested as the 3H-labelled form
T3 sequence (whole entry): T2 sequence (P08172 whole entry)
In short: (§2)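 CHO-hM2 cell homogenates (25–30 μg protein/well) in L15 medium with 1% BSA, 23 ± 1 °C, 2 h with tritiated dimeric radioligand. Competition used 0.5 nM radioligand; additional 0.4, 1, 2 and 4 nM in W84 experiments. […] Four-parameter logistic fits; at least three experiments in triplicate.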

[4] = target: T4, Muscarinic acetylcholine receptor M5 (Homo sapiens, UniProt P08912); test: Displacement of [3H]NMS from human muscarinic acetylcholine receptor M5 expressed in CHOK9 cells after 3 hrs by liquid scintillation counting assay; assay type: cell-based
T4 sequence (P08912 whole entry): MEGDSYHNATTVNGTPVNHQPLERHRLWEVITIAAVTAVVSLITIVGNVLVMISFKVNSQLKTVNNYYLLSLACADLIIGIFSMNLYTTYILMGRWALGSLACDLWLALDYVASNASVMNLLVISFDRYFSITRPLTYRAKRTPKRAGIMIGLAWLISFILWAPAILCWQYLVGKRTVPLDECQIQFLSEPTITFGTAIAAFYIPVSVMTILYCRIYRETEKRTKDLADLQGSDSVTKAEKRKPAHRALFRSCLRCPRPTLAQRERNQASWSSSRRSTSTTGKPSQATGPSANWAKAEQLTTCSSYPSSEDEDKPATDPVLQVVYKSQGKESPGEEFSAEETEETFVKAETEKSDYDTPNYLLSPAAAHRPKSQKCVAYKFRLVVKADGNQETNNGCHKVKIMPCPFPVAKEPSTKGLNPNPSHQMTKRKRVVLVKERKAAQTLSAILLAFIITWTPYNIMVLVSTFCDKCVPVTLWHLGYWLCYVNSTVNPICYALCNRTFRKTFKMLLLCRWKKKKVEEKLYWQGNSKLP

[5] = target: T3, Muscarinic acetylcholine receptor M2 (Homo sapiens); test: Binding affinity to human muscarinic acetylcholine receptor M2 expressed in live adherent CHOK9 cells after 2 hrs by liquid scintillation counting assay; assay type: cell-based; conditions: tested as the 3H-labelled form
In short: (§3)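 Live adherent CHO-hM2 cells in L15 medium with 1% BSA, 23 ± 1 °C, 2 h incubation. Competition at 2 nM radioligand; additional 4, 8, 15 and 30 nM in W84 experiments. […] Saturation data fitted one-site; competition by four-parameter logistic fits; at least three experiments in triplicate.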

[6] = target: T3, Muscarinic acetylcholine receptor M2 (Homo sapiens); test: Binding affinity to human muscarinic acetylcholine receptor M2 expressed in live adherent CHOK9 cells at Kd in presence of 500-fold excess atropine after 2 hrs by liquid scintillation counting assay relative to control; assay type: cell-based; conditions: tested as the 3H-labelled form; in short: as §3
[7] = Chemical stability of the compound in PBS buffer at pH 7.4 after 48 hrs by HPLC analysis; assay type: physicochemical; conditions: pH 7.4, 48 h
In short: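 Compound at 100 μM final (from 10 mM stock) in PBS pH 7.4 at 22 ± 1 °C; samples taken at 0, 24 and 48 h, mixed with acetonitrile/1% aq TFA 2:8, analysed by RP-HPLC at 220 nm.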

[8] = target: T3, Muscarinic acetylcholine receptor M2 (Homo sapiens); test: Binding affinity to human muscarinic acetylcholine receptor M2 expressed in CHOK9 cell homogenates at Kd in presence of 500-fold excess atropine after 2 hrs by liquid scintillation counting assay relative to control; conditions: tested as the 3H-labelled form; in short: as §2
[9] = target: Muscarinic acetylcholine receptor M3 (Homo sapiens, UniProt P20309); test: Displacement of [3H]NMS from human muscarinic acetylcholine receptor M3 expressed in CHOK9 cells after 3 hrs by liquid scintillation counting assay; assay type: cell-based
Chain of Muscarinic acetylcholine receptor M3 (P20309 whole entry): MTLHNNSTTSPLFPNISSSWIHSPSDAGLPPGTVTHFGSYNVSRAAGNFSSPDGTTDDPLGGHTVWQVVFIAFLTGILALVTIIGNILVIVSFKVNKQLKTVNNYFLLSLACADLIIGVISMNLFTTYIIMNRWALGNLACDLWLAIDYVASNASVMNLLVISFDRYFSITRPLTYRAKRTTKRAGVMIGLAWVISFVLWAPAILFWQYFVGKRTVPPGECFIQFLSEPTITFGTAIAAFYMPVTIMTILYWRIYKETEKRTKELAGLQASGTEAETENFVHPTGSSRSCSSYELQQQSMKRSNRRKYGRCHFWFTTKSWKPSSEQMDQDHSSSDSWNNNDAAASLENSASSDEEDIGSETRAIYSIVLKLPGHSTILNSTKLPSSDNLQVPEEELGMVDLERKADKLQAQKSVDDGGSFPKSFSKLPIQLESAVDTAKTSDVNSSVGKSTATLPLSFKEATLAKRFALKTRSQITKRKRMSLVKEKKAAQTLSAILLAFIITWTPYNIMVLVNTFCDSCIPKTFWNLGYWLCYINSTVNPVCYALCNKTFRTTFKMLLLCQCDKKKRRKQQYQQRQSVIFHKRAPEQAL

[10] = target: T5, Muscarinic acetylcholine receptor M1 (Homo sapiens, UniProt P11229); test: Displacement of [3H]NMS from human muscarinic acetylcholine receptor M1 expressed in CHOK9 cells after 3 hrs by liquid scintillation counting assay; assay type: cell-based
T5 sequence (P11229 whole entry): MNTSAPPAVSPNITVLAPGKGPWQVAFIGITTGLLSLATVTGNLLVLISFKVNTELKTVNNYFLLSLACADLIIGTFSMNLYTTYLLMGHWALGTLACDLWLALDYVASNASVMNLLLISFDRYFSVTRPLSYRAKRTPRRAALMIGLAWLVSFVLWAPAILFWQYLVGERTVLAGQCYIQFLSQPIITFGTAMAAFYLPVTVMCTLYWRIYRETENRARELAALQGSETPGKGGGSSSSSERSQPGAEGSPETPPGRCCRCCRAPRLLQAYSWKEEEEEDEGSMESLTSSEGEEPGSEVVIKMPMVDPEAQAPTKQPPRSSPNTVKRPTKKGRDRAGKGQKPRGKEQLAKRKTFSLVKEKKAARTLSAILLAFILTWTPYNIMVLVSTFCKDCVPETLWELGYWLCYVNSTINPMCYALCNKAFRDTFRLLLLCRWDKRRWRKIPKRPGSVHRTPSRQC

[11] = target: Muscarinic acetylcholine receptor M2 (Homo sapiens) (UniProt P08172); test: Displacement of [3H]UNSW-MK259 from human muscarinic acetylcholine receptor M2 expressed in CHOK9 cells at <100 uM after 3 hrs by liquid scintillation counting assay
[12] = target: Muscarinic acetylcholine receptor M2 (Homo sapiens) (UniProt P08172); test: Displacement of [3H]NMS from human muscarinic acetylcholine receptor M2 expressed in CHOK9 cells at <100 uM after 3 hrs by liquid scintillation counting assay
[13] = target: T3, Muscarinic acetylcholine receptor M2 (Homo sapiens); test: as §1; assay type: cell-based
[14] = target: T2, Muscarinic acetylcholine receptor M2; test: Displacement of [3H]UR-AP060 from human muscarinic acetylcholine receptor M2 expressed in CHOK9 cell homogenate after 3 hrs by liquid scintillation counting assay
[15] = target: T2, Muscarinic acetylcholine receptor M2; test: Displacement of [3H]NMS from human muscarinic acetylcholine receptor M2 expressed in CHO cells after 2 hrs; assay type: cell-based
[16] = target: T2, Muscarinic acetylcholine receptor M2; test: Displacement of [3H]UNSW-MK259 from human muscarinic acetylcholine receptor M2 expressed in CHOK9 cells after 3 hrs by liquid scintillation counting assay; assay type: cell-based
[17] = target: T2, Muscarinic acetylcholine receptor M2; test: Displacement of [3H]Dimethyl-W84 from human muscarinic acetylcholine receptor M2 expressed in CHO cells after 2 hrs; assay type: cell-based
[18] = target: T2, Muscarinic acetylcholine receptor M2; test: Displacement of [3H]NMS from human muscarinic acetylcholine receptor M2
In short: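 Competition binding at intact adherent CHO-K9 cells stably expressing human M2R. Cells were incubated with [3H]NMS 0.2 nM (final) and competitor for 3 h at 23 ± 1 °C in Leibovitz L-15 medium with 1% BSA. […] Curves were fitted by four-parameter logistic fits. Replicates: 3 to 9 independent experiments, each in triplicate.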

With `CCC(=O)NC1CN(CCCCC2CCN(CC(=O)N3c4ccccc4NC(=O)c4ccccc43)CC2)CCN(CCCCC2CCN(CC(=O)N3c4ccccc4NC(=O)c4ccccc43)CC2)C1.O=C(O)C(F)(F)F.O=C(O)C(F)(F)F.O=C(O)C(F)(F)F.O=C(O)C(F)(F)F` as the compound, how does the pKi [1] read?
The pKi was 8.44.

What about the Ki [2] of the same compound?
Its Ki is 0.708 nM.

And the Bmax (disintegrations/minute) [3]?
Its Bmax (disintegrations/minute) is 4900.

What about the pKi [4] of the same compound?
The pKi was 7.11.

And the Bmax (disintegrations/minute) [5]?
The Bmax (disintegrations/minute) was 3800.

And the Activity [6]?
Its Activity is > 60%.

And the Stability [7]?
The Stability was “Stable”.

And the Activity [8]?
The Activity was < 15%.

What about the pKi [9] of the same compound?
The pKi was 6.70.

And the pKi [10]?
Its pKi is 8.15.

What does the source list for `CCC(=O)NCCNC(=O)CCc1c[nH]cn1`?
inhibition [11]: inactive; inhibition [12]: inactive

For `O=C1Nc2ccccc2N(C(=O)CN2CCN(CC(=O)N3c4ccccc4NC(=O)c4ccccc43)CC2)c2ccccc21`, which inhibition [13] is on record?
Its inhibition is “Active”.

Which results are given for `C[N+](C)(CCCCCC[N+](C)(C)CCCN1C(=O)c2ccccc2C1=O)CCCN1C(=O)c2ccccc2C1=O`?
pKi [14]: 5.97; Kb ([14]; read-out: pA2 (converted)): 263 nM; pKi [15]: 7.50; pKi [16]: 7.40; Kb ([16]; read-out: pA2 (converted)): 155 nM; pKi [17]: 7.50

With `O=C1CCCN1CC#CCN1CCCC1` [OXOTREMORINE] as the compound, how does the pKi [14] read?
Its pKi is 5.00.

What about the pKi [18] of the same compound?
The pKi was 5.00 to 6.60.

And the pKi [16]?
Its pKi is 6.83.
